According to ChEMBL document CHEMBL3045952, “Design, synthesis, and fungicidal activity of novel analogues of pyrrolnitrin” (J Agric Food Chem, 2009):
Converted amounts (≈) assume the structure as drawn.

Tests used:
Alternaria solani [1] = test: Fungicidal activity against Alternaria solani assessed as mycelium growth inhibition at 50 ug/mL by mycelium growth rate method; assay type: functional; settings: read-out: GI
Summary of the method: (§1)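 In vitro mycelium growth rate method, with fenpiclonil as control. Compounds were tested at 50, 20 and 10 μg mL-1. Mycelial diameters were measured once the mycelia had grown completely. Inhibition (%) = (D1 − D2)/D1 × 100, where D1 is the mean mycelial diameter in the blank and D2 is the mean diameter with compound.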

Fusarium oxysporum [2] = test: Fungicidal activity against Fusarium oxysporum assessed as mycelium growth inhibition at 50 ug/mL by mycelium growth rate method; assay type: functional; settings: read-out: GI; summary of the method: as §1
Fusarium graminearum [3] = test: Fungicidal activity against Fusarium graminearum assessed as mycelium growth inhibition by mycelium growth rate method; assay type: functional, organism-based
Summary of the method: (§2)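 EC50 was calculated by the […] from in vitro growth-rate inhibition ratios. Inhibition (%) = (D1 − D2)/D1 × 100, taken from mean mycelial diameters of the blank (D1) and the treated plates (D2) once mycelia had grown completely. Fenpiclonil served as control.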

[4] = test system: Botryosphaeria berengeriana; test: Fungicidal activity against Botryosphaeria berengeriana assessed as mycelium growth inhibition by mycelium growth rate method; assay type: functional, organism-based; summary of the method: as §2
Alternaria solani [5] = test: Fungicidal activity against Alternaria solani assessed as mycelium growth inhibition by mycelium growth rate method; assay type: functional, organism-based; summary of the method: as §2
Mycosphaerella arachidis [6] = test: Fungicidal activity against Mycosphaerella arachidis assessed as mycelium growth inhibition at 50 ug/mL by mycelium growth rate method; assay type: functional; settings: read-out: GI; summary of the method: as §1
Fusarium oxysporum [7] = test: Fungicidal activity against Fusarium oxysporum assessed as mycelium growth inhibition by mycelium growth rate method; assay type: functional, organism-based; summary of the method: as §2
Mycosphaerella arachidis [8] = test: Fungicidal activity against Mycosphaerella arachidis assessed as mycelium growth inhibition by mycelium growth rate method; assay type: functional, organism-based; summary of the method: as §2
Fusarium graminearum [9] = test: Fungicidal activity against Fusarium graminearum assessed as mycelium growth inhibition at 50 ug/mL by mycelium growth rate method; assay type: functional; settings: read-out: GI; summary of the method: as §1
[10] = test system: Botryosphaeria berengeriana; test: Fungicidal activity against Botryosphaeria berengeriana assessed as mycelium growth inhibition at 50 ug/mL by mycelium growth rate method; assay type: functional; settings: read-out: GI; summary of the method: as §1
Mycosphaerella arachidis [11] = test: Fungicidal activity against Mycosphaerella arachidis assessed as mycelium growth inhibition at 10 ug/mL by mycelium growth rate method; assay type: functional; settings: read-out: GI; summary of the method: as §1
Fusarium oxysporum [12] = test: Fungicidal activity against Fusarium oxysporum assessed as mycelium growth inhibition at 20 ug/mL by mycelium growth rate method; assay type: functional; settings: read-out: GI; summary of the method: as §1
[13] = test system: Botryosphaeria berengeriana; test: Fungicidal activity against Botryosphaeria berengeriana assessed as mycelium growth inhibition at 10 ug/mL by mycelium growth rate method; assay type: functional; settings: read-out: GI; summary of the method: as §1
Mycosphaerella arachidis [14] = test: Fungicidal activity against Mycosphaerella arachidis assessed as mycelium growth inhibition at 20 ug/mL by mycelium growth rate method; assay type: functional; settings: read-out: GI; summary of the method: as §1
Alternaria solani [15] = test: Fungicidal activity against Alternaria solani assessed as mycelium growth inhibition at 20 ug/mL by mycelium growth rate method; assay type: functional; settings: read-out: GI; summary of the method: as §1
[16] = test system: Botryosphaeria berengeriana; test: Fungicidal activity against Botryosphaeria berengeriana assessed as mycelium growth inhibition at 20 ug/mL by mycelium growth rate method; assay type: functional; settings: read-out: GI; summary of the method: as §1
Fusarium graminearum [17] = test: Fungicidal activity against Fusarium graminearum assessed as mycelium growth inhibition at 10 ug/mL by mycelium growth rate method; assay type: functional; settings: read-out: GI; summary of the method: as §1
Fusarium oxysporum [18] = test: Fungicidal activity against Fusarium oxysporum assessed as mycelium growth inhibition at 10 ug/mL by mycelium growth rate method; assay type: functional; settings: read-out: GI; summary of the method: as §1
Fusarium graminearum [19] = test: Fungicidal activity against Fusarium graminearum assessed as mycelium growth inhibition at 20 ug/mL by mycelium growth rate method; assay type: functional; settings: read-out: GI; summary of the method: as §1
Alternaria solani [20] = test: Fungicidal activity against Alternaria solani assessed as mycelium growth inhibition at 10 ug/mL by mycelium growth rate method; assay type: functional; settings: read-out: GI; summary of the method: as §1

Structure (SMILES): O=[N+]([O-])c1cc([N+](=O)[O-])c(-c2ccsc2)cc1F
- inhibition of growth at 50 µg/mL (Alternaria solani [1]): 68%
- inhibition of growth at 50 µg/mL (Fusarium oxysporum [2]): 100%
- EC50 (Fusarium graminearum [3]): 27.5 µg/mL (≈ 103 µM)
- EC50 [4]: 4.41 µg/mL (≈ 16.4 µM)
- EC50 (Alternaria solani [5]): 25.2 µg/mL (≈ 94 µM)
- inhibition of growth at 50 µg/mL (Mycosphaerella arachidis [6]): 100%
- EC50 (Fusarium oxysporum [7]): 4.42 µg/mL (≈ 16.5 µM)
- EC50 (Mycosphaerella arachidis [8]): 7.16 µg/mL (≈ 26.7 µM)
- inhibition of growth at 50 µg/mL (Fusarium graminearum [9]): 100%
- inhibition of growth at 50 µg/mL [10]: 100%

Structure (SMILES): O=[N+]([O-])c1ccccc1-c1ccsc1
- inhibition of growth at 50 µg/mL (Alternaria solani [1]): 75%
- inhibition of growth at 50 µg/mL (Fusarium oxysporum [2]): 68%
- inhibition of growth at 10 µg/mL (Mycosphaerella arachidis [11]): 0%
- inhibition of growth at 20 µg/mL (Fusarium oxysporum [12]): 31%
- inhibition of growth at 10 µg/mL [13]: 20%
- inhibition of growth at 20 µg/mL (Mycosphaerella arachidis [14]): 0%
- inhibition of growth at 20 µg/mL (Alternaria solani [15]): 30%
- inhibition of growth at 50 µg/mL (Mycosphaerella arachidis [6]): 18%
- inhibition of growth at 20 µg/mL [16]: 68%
- inhibition of growth at 50 µg/mL (Fusarium graminearum [9]): 65%
- inhibition of growth at 10 µg/mL (Fusarium graminearum [17]): 13%
- inhibition of growth at 10 µg/mL (Fusarium oxysporum [18]): 12%
- inhibition of growth at 20 µg/mL (Fusarium graminearum [19]): 43%
- inhibition of growth at 50 µg/mL [10]: 88%
- inhibition of growth at 10 µg/mL (Alternaria solani [20]): 0%

Structure (SMILES): O=[N+]([O-])c1cc(F)ccc1-c1ccsc1
- inhibition of growth at 50 µg/mL (Alternaria solani [1]): 55%
- inhibition of growth at 50 µg/mL (Fusarium oxysporum [2]): 75%
- inhibition of growth at 10 µg/mL (Mycosphaerella arachidis [11]): 0%
- inhibition of growth at 20 µg/mL (Fusarium oxysporum [12]): 50%
- inhibition of growth at 10 µg/mL [13]: 0%
- inhibition of growth at 20 µg/mL (Mycosphaerella arachidis [14]): 0%
- inhibition of growth at 20 µg/mL (Alternaria solani [15]): 35%
- inhibition of growth at 50 µg/mL (Mycosphaerella arachidis [6]): 0%
- inhibition of growth at 20 µg/mL [16]: 20%
- inhibition of growth at 50 µg/mL (Fusarium graminearum [9]): 39%
- inhibition of growth at 10 µg/mL (Fusarium graminearum [17]): 8%
- inhibition of growth at 10 µg/mL (Fusarium oxysporum [18]): 0%
- inhibition of growth at 20 µg/mL (Fusarium graminearum [19]): 30%
- inhibition of growth at 50 µg/mL [10]: 80%
- inhibition of growth at 10 µg/mL (Alternaria solani [20]): 10%

Structure (SMILES): O=[N+]([O-])c1ccc(F)cc1-c1ccsc1
- inhibition of growth at 50 µg/mL (Alternaria solani [1]): 75%
- inhibition of growth at 50 µg/mL (Fusarium oxysporum [2]): 87%
- inhibition of growth at 10 µg/mL (Mycosphaerella arachidis [11]): 0%
- inhibition of growth at 20 µg/mL (Fusarium oxysporum [12]): 50%
- inhibition of growth at 10 µg/mL [13]: 0%
- inhibition of growth at 20 µg/mL (Mycosphaerella arachidis [14]): 12%
- inhibition of growth at 20 µg/mL (Alternaria solani [15]): 25%
- inhibition of growth at 50 µg/mL (Mycosphaerella arachidis [6]): 25%
- inhibition of growth at 20 µg/mL [16]: 36%
- inhibition of growth at 50 µg/mL (Fusarium graminearum [9]): 65%
- inhibition of growth at 10 µg/mL (Fusarium graminearum [17]): 21%
- inhibition of growth at 10 µg/mL (Fusarium oxysporum [18]): 18%
- inhibition of growth at 20 µg/mL (Fusarium graminearum [19]): 43%
- inhibition of growth at 50 µg/mL [10]: 72%
- inhibition of growth at 10 µg/mL (Alternaria solani [20]): 5%

Structure (SMILES): O=[N+]([O-])c1cc(Cl)ccc1-c1ccsc1
- inhibition of growth at 50 µg/mL (Alternaria solani [1]): 55%
- inhibition of growth at 50 µg/mL (Fusarium oxysporum [2]): 75%
- inhibition of growth at 10 µg/mL (Mycosphaerella arachidis [11]): 0%
- inhibition of growth at 20 µg/mL (Fusarium oxysporum [12]): 43%
- inhibition of growth at 10 µg/mL [13]: 14%
- inhibition of growth at 20 µg/mL (Mycosphaerella arachidis [14]): 6%
- inhibition of growth at 20 µg/mL (Alternaria solani [15]): 20%
- inhibition of growth at 50 µg/mL (Mycosphaerella arachidis [6]): 25%
- inhibition of growth at 20 µg/mL [16]: 38%
- inhibition of growth at 50 µg/mL (Fusarium graminearum [9]): 39%
- inhibition of growth at 10 µg/mL (Fusarium graminearum [17]): 13%
- inhibition of growth at 10 µg/mL (Fusarium oxysporum [18]): 25%
- inhibition of growth at 20 µg/mL (Fusarium graminearum [19]): 21%
- inhibition of growth at 50 µg/mL [10]: 80%
- inhibition of growth at 10 µg/mL (Alternaria solani [20]): 0%

Structure (SMILES): O=[N+]([O-])c1cc(Cl)cc(Cl)c1-c1ccsc1
- inhibition of growth at 50 µg/mL (Alternaria solani [1]): 60%
- inhibition of growth at 50 µg/mL (Fusarium oxysporum [2]): 87%
- inhibition of growth at 10 µg/mL (Mycosphaerella arachidis [11]): 0%
- inhibition of growth at 20 µg/mL (Fusarium oxysporum [12]): 81%
- inhibition of growth at 10 µg/mL [13]: 42%
- inhibition of growth at 20 µg/mL (Mycosphaerella arachidis [14]): 18%
- inhibition of growth at 20 µg/mL (Alternaria solani [15]): 55%
- inhibition of growth at 50 µg/mL (Mycosphaerella arachidis [6]): 25%
- inhibition of growth at 20 µg/mL [16]: 72%
- inhibition of growth at 50 µg/mL (Fusarium graminearum [9]): 39%
- inhibition of growth at 10 µg/mL (Fusarium graminearum [17]): 8%
- inhibition of growth at 10 µg/mL (Fusarium oxysporum [18]): 56%
- inhibition of growth at 20 µg/mL (Fusarium graminearum [19]): 26%
- inhibition of growth at 50 µg/mL [10]: 82%
- inhibition of growth at 10 µg/mL (Alternaria solani [20]): 20%

Structure (SMILES): O=[N+]([O-])c1cc(F)c(Cl)cc1-c1ccsc1
- inhibition of growth at 50 µg/mL (Alternaria solani [1]): 60%
- inhibition of growth at 50 µg/mL (Fusarium oxysporum [2]): 87%
- inhibition of growth at 10 µg/mL (Mycosphaerella arachidis [11]): 0%
- inhibition of growth at 20 µg/mL (Fusarium oxysporum [12]): 43%
- inhibition of growth at 10 µg/mL [13]: 64%
- inhibition of growth at 20 µg/mL (Mycosphaerella arachidis [14]): 18%
- inhibition of growth at 20 µg/mL (Alternaria solani [15]): 35%
- inhibition of growth at 50 µg/mL (Mycosphaerella arachidis [6]): 25%
- inhibition of growth at 20 µg/mL [16]: 74%
- inhibition of growth at 50 µg/mL (Fusarium graminearum [9]): 47%
- inhibition of growth at 10 µg/mL (Fusarium graminearum [17]): 0%
- inhibition of growth at 10 µg/mL (Fusarium oxysporum [18]): 18%
- inhibition of growth at 20 µg/mL (Fusarium graminearum [19]): 30%
- inhibition of growth at 50 µg/mL [10]: 80%
- inhibition of growth at 10 µg/mL (Alternaria solani [20]): 0%

Structure (SMILES): O=[N+]([O-])c1c(Cl)c(Cl)cc(Cl)c1-c1ccsc1
- inhibition of growth at 50 µg/mL (Alternaria solani [1]): 49%
- inhibition of growth at 50 µg/mL (Fusarium oxysporum [2]): 36%
- EC50 (Fusarium graminearum [3]): > 50 µg/mL
- EC50 [4]: 36.7 µg/mL (≈ 119 µM)
- EC50 (Alternaria solani [5]): > 50 µg/mL
- inhibition of growth at 50 µg/mL (Mycosphaerella arachidis [6]): 50%
- EC50 (Fusarium oxysporum [7]): > 50 µg/mL
- EC50 (Mycosphaerella arachidis [8]): > 50 µg/mL
- inhibition of growth at 50 µg/mL (Fusarium graminearum [9]): 47%
- inhibition of growth at 50 µg/mL [10]: 90%

Structure (SMILES): N#Cc1c[nH]cc1-c1cccc(Cl)c1Cl [FENPICLONIL]
- inhibition of growth at 50 µg/mL (Alternaria solani [1]): 100%
- inhibition of growth at 50 µg/mL (Fusarium oxysporum [2]): 18%
- inhibition of growth at 50 µg/mL (Mycosphaerella arachidis [6]): 100%
- EC50 (Fusarium oxysporum [7]): > 50 µg/mL
- inhibition of growth at 50 µg/mL (Fusarium graminearum [9]): 100%
- inhibition of growth at 50 µg/mL [10]: 100%
